# Only some compounds are listed: those with a hit (about 2.3% of all), similar ones and a draw of the others.
# p-CIP stab down: lowers stability of the mouse p/CIP coactivator protein; Q05BA5; F442A p/CIP-EGFP cells, EGFP fluorescence, 16 h; decrease of EGFP signal, % at 10 µM; 290,000 compounds, 0.01% hits;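 active = EGFP signal decrease of at least 30% at 10 µM or well 3 SD below plate mean, unless failing retest; inactive = the rest, including hits failing retest or dose response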
# T cell HTS: T cell immune modulators affecting CD8 T cell-vesicle binding. AID 2052. 330,000 compounds, 0.068% hits. 2C CD8+ T cell-vesicle binding, flow cytometry; stronger effect = lower value. response (vesicle binding), % at 7 µM;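 active = response, share of CD8 T cells binding vesicles, and their 90th percentile fluorescence all below set limits, cut at about 80% in these data, passing the limit was not always enough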;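 note: values below 100% mean blocked vesicle binding to the CD8+ T cells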
#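 Material: 2C TCR transgenic mouse naive CD8+ T cells, MACS-purified. Also added: QL9-charged Drosophila Ld/ICAM-1/B7-1 vesicles. Timing: binding 1.5 h at 37 °C. Measured by: high-throughput flow cytometry with anti-B7-1 and anti-CD8 staining. Read-out: percent CD8+ FL2 mean versus row control. Controls: Unloaded micro-vesicles (low), QL9 vesicles with 0.7% DMSO (high).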
# CHT inh: human CHT choline transport inhibition; Q9GZV3; CHT-expressing cells, membrane potential dye, choline response; stronger effect = lower value; B-score at 10 µM; 310,000 compounds, 0.86% hits;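 active = B-score over 3 SD under the library average, and starting fluorescence ratio not unusually high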;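 note: choline stimulus applied at its EC90 after an EC20 pre-addition; B-score computed on integrated fluorescence ratio after choline addition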
# GPR7 antag: blocks human GPR7 receptor signaling. P48145. GPR7-expressing cells, fluorescence antagonist assay. inhibition, % at 4.4 µM. 290,000 compounds, 1.1% hits. AID 1861; in the data active = inhibition above about 16%, passing the limit was not always enough;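 note: cells stimulated with the agonist NPW; 0% = agonist with vehicle and 100% = vehicle without agonist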
# Target sequence (P48145 whole entry, looked up): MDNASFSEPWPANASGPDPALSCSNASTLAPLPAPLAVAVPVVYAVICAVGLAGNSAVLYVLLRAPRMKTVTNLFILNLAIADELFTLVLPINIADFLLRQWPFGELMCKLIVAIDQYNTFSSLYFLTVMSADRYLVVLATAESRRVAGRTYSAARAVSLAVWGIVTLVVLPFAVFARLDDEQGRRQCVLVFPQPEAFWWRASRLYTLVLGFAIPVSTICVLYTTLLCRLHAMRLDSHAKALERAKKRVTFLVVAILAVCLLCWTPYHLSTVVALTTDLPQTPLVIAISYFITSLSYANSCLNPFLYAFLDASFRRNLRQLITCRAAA
# Pemphigus Ab inh: human desmoglein-3 autoantibody binding inhibition. P32926. DSG3-coupled beads, scFv-anti-DSG3-GFP binding, flow cytometry; stronger effect = lower value. binding (percent of control), % at 10 µM. 310,000 compounds, 0.48% hits. AID 588358;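 active = binding more than 3 SD below its plate's average and above zero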;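 note: hits lower antibody fragment binding to DSG3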
# CHT PAM: allosterically activates the human high affinity choline transporter; Q9GZV3; CHT-expressing cells, membrane potential dye, choline EC20; stronger effect = higher value; LV-AA mutant CHT in HEK293 cells; B-score at 10 µM; 310,000 compounds, 0.49% hits;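 active = initial fluorescence not abnormally high and integrated response B-score, plate-corrected, over 3 SD above library mean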
# An asterisk follows results filed as active; i = inactive; x = not tested or not shown.
SMILES,p-CIP stab down,T cell HTS,CHT inh,GPR7 antag,Pemphigus Ab inh,CHT PAM
CCOc1ccc(-c2nc(N)ncc2Oc2ccccc2Br)c(O)c1,-9,181,i,-19,23*,i
CCC(C)(C)c1ccc(OCCCC[n+]2cccc(C)c2C)c(C(C)(C)CC)c1,-30,351,i,22*,124,i
Cc1ccc(S(=O)(=O)N2C[C@H]3[C@H]4C(=O)N(c5ccccc5)C(=O)[C@H]4C[C@H](OC(=O)NCc4ccccc4F)[C@@]3(O)C2)cc1,x,x,x,x,108,x
O=C1c2ccccc2NC(c2ccc(O)cc2)N1Cc1ccco1 (centres undefined),-10,391,i,12,100,i
C[C@H](CO)N1C[C@H](C)[C@H](CN(C)Cc2ccncc2)Oc2ncc(Br)cc2C1=O,x,x,x,x,95,x
COc1ccc(Cl)cc1C(=O)NCCN(C)C,-4,531,i,-3,x,i
Cc1ccc(NC(=O)c2cc(N3C(=O)C=CC3=O)ccc2Cl)cc1C,-9,257,i,-3,89*,i
CCCCC(=O)c1c(O)c2ccccc2oc1=O,-5,247,i,-8,99,i
Cc1ccc(N2C(=O)C(Cl)=C(N3CCCCCC3)C2=O)c(C)c1,-5,0.0*,i,-10,116,i
c1ccc2sc(SN3CCOCC3)nc2c1,4,185,i,11,80*,i
COc1ccncc1-c1ccccc1C1=CC(=O)CC(C)(C)C1=O,x,x,x,x,99,x
O=C(CN(c1cccc(C(F)(F)F)c1)S(=O)(=O)c1ccc(Cl)c([N+](=O)[O-])c1)NCc1ccccc1,3,170,i,41*,115,i
CCCN1C(=O)c2ccccc2NC1c1cc(OC)c(OC)c(OC)c1 (centres undefined),4,271,i,-3,100,i
COc1ccc(/C=N/NC(=O)c2cccc([N+](=O)[O-])c2)c2ccccc12,13,94,i,6,96,i
CCCCCCc1nc(C(N)=O)c2[nH]c(=O)n(-c3ccc(OCC)cc3)c2n1,-3,i,i,-46,99,i
COc1ccc(C(NC(=O)c2c(F)c(F)c(F)c(F)c2F)c2ccccc2)cc1 (centres undefined),6,246,i,31*,103,i
CC(Sc1nnc(NC(=O)c2cc3ccccc3oc2=O)s1)c1ccccc1 (centres undefined),9,502,i,-14,72*,i
Cc1cn(CC(=O)NCc2ccc3c(c2)OCO3)c(=O)[nH]c1=O,x,x,x,x,95,x
Cc1ccc(Oc2ccc(Cl)cc2NC(=O)c2cnccn2)cc1,-4,512,i,1,79*,i
Cc1ccc(Nc2cc(=O)n(C)c(=O)[nH]2)cc1C,x,x,x,x,101,x
C[C@@H]1CCCCO[C@H](CN(C)Cc2ccc3c(c2)OCO3)[C@@H](C)CN([C@H](C)CO)C(=O)c2cc(NC(=O)c3ccccc3)ccc2O1,x,x,x,x,99,x
COc1ccc(N2CSC(=S)N(c3ccc(OC)cc3)C2)cc1,x,x,x,x,101,x
C/C(=N\OC(=O)c1cccc(C(F)(F)F)c1)c1sc(-c2ccccc2)nc1C,-7,677,i,-15,78*,i
CC(OC(=O)/C=C/c1ccco1)C(=O)NC1CCCCC1 (centres undefined),x,x,x,x,101,x
COc1ccc(S(=O)(=O)N2CCN(CC(=O)Nc3ccc(F)c(F)c3)CC2)cc1,-3,544,i,30*,x,i
SMILES,p-CIP stab down,T cell HTS,CHT inh,GPR7 antag,Pemphigus Ab inh,CHT PAM
O=Cc1ccccc1-n1cccn1,5,224,i,1,124,i
O=C(O)c1ccccc1C(=O)NCCCn1ccnc1,0,269,i,-17,99,i
COc1ccc(N2CCN(C(=O)NCc3ccc(OC)c(Cl)c3)CC2)cc1,-5,204,i,4,44*,i
COc1ccc(CS(=O)(=O)/C(Cl)=C(/Cl)C(=O)Nc2ccc(OC)nc2)cc1,-15,138,i,39*,105,i
COc1ccc2c(c1)sc(=NC(=O)CS(=O)(=O)c1ccc(F)cc1)n2C,x,250,i,x,95,i
Cc1ccc(C(=O)Cn2nnc3ccccc32)cc1,-54,350,i,-5,100,i
CCOC(=O)C1CCN(CC(=O)Nc2c(C(=O)OC)[nH]c3ccc(Cl)cc23)CC1,-3,126,i,18*,102,i
CCn1c(Cl)c(C=O)s/c1=N\S(=O)(=O)c1ccccc1,-17,28,i,45*,93,i
O=C(NCCC1CCCCN1S(=O)(=O)c1ccccc1)C(=O)NCc1ccccc1 (centres undefined),x,297,i,x,99,i
COc1ccc2c(c1)C(c1ccc([N+](=O)[O-])cc1)=NNC(c1ccco1)=N2,-1,0.0*,i,0,101,i
COc1ccc(-n2c(SCC(=O)Nc3cc(C)on3)nc3c([nH]c4ccccc43)c2=O)cc1,-20,482,i,-13,-8.2*,i
CCOC(=O)C1(CCOC)CCCCC1=O (centres undefined),x,x,x,x,110,x
COc1ccc(NCC(=O)n2c(C)c(C)c3ccccc32)cc1,-2,181,i,4,x,i
O=C(NC1CCCCC1)C(c1ccc2ncccc2c1)N(Cc1ccco1)C(=O)c1ccc2c(c1)OCCO2 (centres undefined),-7,251,i,2,119,i
CCCNC(=O)c1cc(-c2ccc3c(c2)OCO3)on1,0,195,i,14,103,i
CCc1ccc(/C=C/c2c([N+](=O)[O-])c(=O)n(C)c(=O)n2C)cc1,0,328,i,-6,102,i
COc1ccc(-c2noc(CCC(=O)NC3CCCCCC3)n2)cc1OC,x,x,x,x,83*,x
C=CC[C@H](CC(=O)N(CCO)Cc1ccccc1)C(=O)N[C@@H](COC(=O)[C@@H](CC=C)Cc1ccc(F)cc1)Cc1c[nH]c2ccccc12,x,549,x,x,97,x
CN(C)S(=O)(=O)c1ccc2c(c1)C(=NO)c1cc(S(=O)(=O)N(C)C)ccc1-2,3,86,i,11,76*,i
CCOc1cc(/C=C2/NC(=O)N(CC(=O)Nc3cccc(C)c3)C2=O)ccc1OCC(N)=O,-3,447,i,-5,50*,i
CCN(CC)c1ccc(/C=C(/C#N)c2nc3ccc(C)cc3[nH]2)c(OC(C)C)c1,-765,49,i,38*,319,i
Cc1cc(Cl)ccc1NC(=O)COC(=O)CCNS(=O)(=O)c1ccccc1,x,0.0*,x,x,106,x
CCN(CC)CCCNc1nc(SC)nc2sc3c(c12)CCN(C)C3,3,364,i,-4,x,7.1*
C=C[C@H]1CN2CC[C@H]1C[C@H]2[C@H](O)c1ccnc2ccc(OC)cc12,x,578,i,x,117,i
COc1cc(/C=C2/C(=N)N3C(=NC2=O)SN=C3S(C)(=O)=O)ccc1OC(=O)c1ccco1,-42,322,i,15,100,i
Cc1ccc(NC(=O)COc2cccnc2[N+](=O)[O-])cc1S(=O)(=O)N1CCCCC1,9,177,i,-3,x,i
CCc1ccc(OCC(=O)Nc2ccc(N3CCN(C(=O)c4ccccc4)CC3)cc2)cc1,-8,229,i,-8,95*,i

# High-throughput results deposited in PubChem by several laboratories.
